For test [1], the target named is All-trans-retinol dehydrogenase [NAD(+)] ADH1B (Homo sapiens, UniProt P00325). Description: Inhibition of human alcohol dehydrogenase beta 1 activity. Put shortly: (§1)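 Purified human isozyme in 46 mM sodium phosphate with 0.25 mM EDTA, pH 7.0, 25 °C. The varied substrate (ethanol, acetaldehyde or cyclohexanone) was chosen per enzyme, with coenzyme fixed at 0.2 mM NADH or 2.0 mM NAD+. Inhibitor varied over at least a 3-fold range, 20–25 conditions in duplicate.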

The next test has as its target Alcohol dehydrogenase 1C (Homo sapiens, UniProt P00326). Description: Inhibition of human alcohol dehydrogenase gamma2 activity. In short, it runs like this: as §1
Test [2] has as its target All-trans-retinol dehydrogenase [NAD(+)] ADH4 (Homo sapiens, UniProt P08319). Description: Inhibition of human alcohol dehydrogenase pi activity. Put shortly:
as §1

The target in test [3] is T1, All-trans-retinol dehydrogenase [NAD(+)] ADH7 (Homo sapiens, UniProt P40394). Description: Inhibition of human alcohol dehydrogenase sigma activity. Put shortly: as §1
The target in a further test is Alcohol dehydrogenase (Equus caballus, UniProt P00327+P00328). The test can be described thus: Inhibition of horse liver alcohol dehydrogenase activity.
The target in the next test is Alcohol dehydrogenase 1A (Homo sapiens, UniProt P07327). The test can be described thus: Inhibition of human alcohol dehydrogenase alpha activity. In short, it runs like this: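 Purified human α isozyme. Buffer was 46 mM sodium phosphate with 0.25 mM EDTA, pH 7.0, 25 °C; runs were also done in 33 mM phosphate/EDTA, pH 8.0. NADH 0.2 mM or NAD+ 2.0 mM held fixed. NADH change followed at 340 nm.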

For test [4], the target named is T1, All-trans-retinol dehydrogenase [NAD(+)] ADH7. The test can be described thus: Inhibitory activity against human alcohol dehydrogenase sigma. Put shortly: as §1

SMILES strings stand for the structures.

Alcohol dehydrogenase 1A, sequence (P07327 whole entry): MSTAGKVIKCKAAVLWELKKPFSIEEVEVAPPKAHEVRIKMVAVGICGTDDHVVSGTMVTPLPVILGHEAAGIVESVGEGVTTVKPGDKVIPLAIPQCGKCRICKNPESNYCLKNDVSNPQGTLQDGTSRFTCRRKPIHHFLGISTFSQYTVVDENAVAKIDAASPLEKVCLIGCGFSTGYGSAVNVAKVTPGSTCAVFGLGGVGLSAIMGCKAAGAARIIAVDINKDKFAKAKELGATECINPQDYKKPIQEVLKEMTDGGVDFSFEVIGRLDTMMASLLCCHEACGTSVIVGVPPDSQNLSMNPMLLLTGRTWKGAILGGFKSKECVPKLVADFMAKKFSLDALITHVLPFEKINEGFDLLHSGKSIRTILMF
All-trans-retinol dehydrogenase [NAD(+)] ADH1B, sequence (P00325 whole entry): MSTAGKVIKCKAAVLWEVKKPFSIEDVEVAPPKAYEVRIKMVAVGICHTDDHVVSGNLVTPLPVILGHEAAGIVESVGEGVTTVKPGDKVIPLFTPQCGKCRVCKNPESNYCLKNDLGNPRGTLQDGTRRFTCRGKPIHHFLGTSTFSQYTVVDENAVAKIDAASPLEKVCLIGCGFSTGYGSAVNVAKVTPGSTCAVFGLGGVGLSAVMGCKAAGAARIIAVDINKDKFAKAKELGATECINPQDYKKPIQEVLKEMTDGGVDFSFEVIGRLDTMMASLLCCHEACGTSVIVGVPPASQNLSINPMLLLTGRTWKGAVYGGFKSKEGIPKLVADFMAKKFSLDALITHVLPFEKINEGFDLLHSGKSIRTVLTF
All-trans-retinol dehydrogenase [NAD(+)] ADH4, sequence (P08319 whole entry): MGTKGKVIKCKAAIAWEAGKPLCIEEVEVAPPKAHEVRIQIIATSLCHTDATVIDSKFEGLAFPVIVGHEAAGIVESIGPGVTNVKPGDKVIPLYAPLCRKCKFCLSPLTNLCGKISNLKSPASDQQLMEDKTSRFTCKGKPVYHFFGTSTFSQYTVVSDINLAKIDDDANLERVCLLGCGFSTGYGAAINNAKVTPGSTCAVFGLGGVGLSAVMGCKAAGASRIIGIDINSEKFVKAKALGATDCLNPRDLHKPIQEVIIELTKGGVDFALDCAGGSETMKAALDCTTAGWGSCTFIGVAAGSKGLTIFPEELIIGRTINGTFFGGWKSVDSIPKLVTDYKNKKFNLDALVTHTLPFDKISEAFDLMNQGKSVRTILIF
T1 sequence (P40394 whole entry): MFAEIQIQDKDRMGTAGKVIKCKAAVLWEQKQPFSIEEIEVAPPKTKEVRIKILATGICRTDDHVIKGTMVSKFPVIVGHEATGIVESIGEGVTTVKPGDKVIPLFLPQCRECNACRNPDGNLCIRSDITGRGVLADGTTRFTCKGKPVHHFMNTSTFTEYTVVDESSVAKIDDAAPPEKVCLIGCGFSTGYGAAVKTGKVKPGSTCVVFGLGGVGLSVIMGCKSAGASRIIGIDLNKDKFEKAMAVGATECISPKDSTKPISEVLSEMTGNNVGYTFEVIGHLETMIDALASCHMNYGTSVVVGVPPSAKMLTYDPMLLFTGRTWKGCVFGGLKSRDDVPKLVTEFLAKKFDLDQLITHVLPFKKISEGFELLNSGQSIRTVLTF
Alcohol dehydrogenase 1C, sequence (P00326 whole entry): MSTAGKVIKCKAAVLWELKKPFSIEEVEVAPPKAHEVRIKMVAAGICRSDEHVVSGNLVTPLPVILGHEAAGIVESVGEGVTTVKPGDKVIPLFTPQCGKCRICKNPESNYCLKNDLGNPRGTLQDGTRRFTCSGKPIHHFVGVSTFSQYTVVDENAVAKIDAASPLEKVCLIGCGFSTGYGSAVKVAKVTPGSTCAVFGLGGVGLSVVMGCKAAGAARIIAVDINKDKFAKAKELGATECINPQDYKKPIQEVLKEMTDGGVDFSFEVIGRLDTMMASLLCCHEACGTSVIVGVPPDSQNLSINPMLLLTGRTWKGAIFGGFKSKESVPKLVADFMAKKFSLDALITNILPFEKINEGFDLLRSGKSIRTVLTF

For the compound `O=CNCC1CCCCC1`, the Ki in test [1] was determined as 1 µM; on Alcohol dehydrogenase 1C, 5.8 µM; in test [2] it was 7.1 µM; in test [3], 47 µM; at Alcohol dehydrogenase, 12 µM; on Alcohol dehydrogenase 1A it was 3.6 µM.

With `O=CN(C1CCCCC1)C1CC1`, the inhibition constant (Ki) in test [1] amounted to 250 µM; at Alcohol dehydrogenase 1C it was 120 µM; in test [3], 640 µM; at Alcohol dehydrogenase, 440 µM; on Alcohol dehydrogenase 1A, 5.9 µM.

Consider `CCCN(C=O)C1CCCCC1`, for which the Ki was 4000 µM in test [1], 160 µM on Alcohol dehydrogenase 1C, 5200 µM at Alcohol dehydrogenase and 14 µM at Alcohol dehydrogenase 1A.

Consider `O=CNC1CCCC1`, for which the Ki was 7.3 µM in test [1]; 13 µM at Alcohol dehydrogenase 1C; 150 µM in test [2]; 28 µM in test [3]; 7.6 µM on Alcohol dehydrogenase; 3.9 µM at Alcohol dehydrogenase 1A.

`CC(C)NC=O`: the Ki is 19 µM in test [1]; 15 µM on Alcohol dehydrogenase 1C; 1900 µM in test [2]; 210 µM in test [3]; 2.6 µM at Alcohol dehydrogenase; 22 µM on Alcohol dehydrogenase 1A.

For the compound `O=CN(C1CCC1)C1CCC1`, the inhibition constant Ki stood at 4900 µM in test [1]; 19 µM on Alcohol dehydrogenase 1C; 280 µM in test [2]; 1800 µM in test [3]; 7200 µM on Alcohol dehydrogenase; 1.8 µM on Alcohol dehydrogenase 1A.

`CCCNC=O`: the inhibition constant Ki in test [1] amounted to 5.5 µM; at Alcohol dehydrogenase 1C, 120 µM; in test [2], 300 µM; in test [3] it was 21 µM; at Alcohol dehydrogenase it was 10 µM; at Alcohol dehydrogenase 1A it was 5.6 µM.

Regarding `CC(C)CNC=O`, the Ki turned out to be 26 µM in test [1]; 54 µM on Alcohol dehydrogenase 1C; 340 µM in test [2]; 180 µM in test [3]; 13 µM on Alcohol dehydrogenase; 5.5 µM at Alcohol dehydrogenase 1A.

In the case of `CCCN(C=O)C1CCCC1`, the inhibition constant Ki in test [1] came out at 2800 µM; at Alcohol dehydrogenase 1C, 21 µM; in test [2], 191 µM; in test [3] it was 1700 µM; at Alcohol dehydrogenase it was 1900 µM; on Alcohol dehydrogenase 1A, 4.5 µM.

Take `CC(C)N(C=O)C1CCCCC1`: the Ki in test [1] worked out at 46 µM; at Alcohol dehydrogenase 1C, 83 µM; in test [2], 150 µM; in test [3] it was 1300 µM; on Alcohol dehydrogenase, 470 µM; at Alcohol dehydrogenase 1A, 24 µM.

On to `CCCCNC=O`, for which the Ki in test [1] is 11 µM; at Alcohol dehydrogenase 1C, 100 µM; in test [2] it was 110 µM; in test [3], 30 µM; at Alcohol dehydrogenase it was 16 µM; at Alcohol dehydrogenase 1A, 7.2 µM.

With `CCN(C=O)C1CCCCC1`, the Ki in test [1] came to 1500 µM; on Alcohol dehydrogenase 1C it was 33 µM; on Alcohol dehydrogenase it was 1400 µM; at Alcohol dehydrogenase 1A, 4.5 µM.

`O=CN(C1CCCC1)C1CC1`: the inhibitory constant (Ki) in test [1] was found to be 4600 µM; at Alcohol dehydrogenase 1C it was 4.6 µM; in test [2], 96 µM; in test [3], 930 µM; at Alcohol dehydrogenase it was 110 µM; on Alcohol dehydrogenase 1A, 0.88 µM.

For the compound `CN(C=O)C1CCCCC1`, the Ki in test [1] came to 920 µM; on Alcohol dehydrogenase 1C, 40 µM; in test [2], 120 µM; in test [3], 4900 µM; on Alcohol dehydrogenase it was 600 µM; at Alcohol dehydrogenase 1A it was 5.5 µM.

Take `CCCCCCCN(C=O)C1CC1`: the Ki in test [1] came out at 1900 µM; at Alcohol dehydrogenase 1C, 2.1 µM; in test [2], 31 µM; in test [3], 960 µM; at Alcohol dehydrogenase it was 1100 µM; at Alcohol dehydrogenase 1A, 1.9 µM.

As for `O=CN(C1CCCC1)C1CCCC1`, the Ki in test [1] was 1600 µM; on Alcohol dehydrogenase 1C it was 1000 µM; at Alcohol dehydrogenase it was 2600 µM; at Alcohol dehydrogenase 1A, 7.4 µM.

With `CCCCCCC(C)NC=O` (centres undefined), the Ki turned out to be 1.7 µM in test [1]; 0.41 µM on Alcohol dehydrogenase 1C; 40 µM in test [2]; 100 µM in test [3]; 5.4 µM on Alcohol dehydrogenase; 7 µM on Alcohol dehydrogenase 1A.

On to `O=CNC1CCC1`, for which the Ki came out at 2.9 µM in test [1]; 45 µM on Alcohol dehydrogenase 1C; 450 µM in test [2]; 54 µM in test [4]; 1.7 µM on Alcohol dehydrogenase; 3.8 µM at Alcohol dehydrogenase 1A.

As for `O=CNC1CC1`, the Ki was 6.4 µM in test [1]; 700 µM at Alcohol dehydrogenase 1C; 5200 µM in test [2]; 300 µM in test [3]; 100 µM on Alcohol dehydrogenase; 33 µM at Alcohol dehydrogenase 1A.

For the compound `O=CN(C1CCCC1)C1CCC1` [CYCLOBUTYL(CYCLOPENTYL)FORMAMIDE], the Ki turned out to be 10000 µM in test [1]; 47 µM on Alcohol dehydrogenase 1C; 360 µM in test [2]; 1100 µM in test [3]; 8600 µM at Alcohol dehydrogenase; 0.36 µM at Alcohol dehydrogenase 1A.

Turning to `O=CNC1CCCCC1` [CYCLOHEXYLFORMAMIDE], the inhibition constant Ki in test [1] was determined as 3.4 µM; on Alcohol dehydrogenase 1C, 5.2 µM; in test [2], 84 µM; in test [3], 380 µM; at Alcohol dehydrogenase 1A it was 2.3 µM.

For `CCCCCCCNC=O` [HEPTYLFORMAMIDE], the Ki in test [1] turned out to be 0.33 µM; at Alcohol dehydrogenase 1C, 12 µM; in test [2] it was 11 µM; in test [3] it was 0.74 µM; at Alcohol dehydrogenase, 3 µM; on Alcohol dehydrogenase 1A it was 3.6 µM.

The Ki is the equilibrium dissociation constant of an inhibitor or competing ligand from its target.
